Assay results published in ChEMBL document CHEMBL3526126, “Amide hydrolysis of a novel chemical series of microsomal prostaglandin E synthase-1 inhibitors induces kidney toxicity in the rat” (Drug Metab Dispos, 2013).

Columns and labels:
[1] = AUC (0 to 24 hrs) in Sprague-Dawley rat at 200 umol/kg, po qd administered for 7 days measured on day 7; format: ADME, organism-based; set-up: dose 200 umol/kg, time < 24 hr, route oral; settings: plasma
Procedure, shortened: (§1)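 Toxicity study 2: 2 female satellite rats per dose group. Dosing was once daily by oral gavage (10 ml/kg) for 7 days. Tail-vein EDTA blood was taken at 2, 4, 6, 7 and 24 h on day 1 and on day 7, then chilled and centrifuged to plasma. Parent and M1 were quantified by LC-MS/MS, with M1 measured in negative electrospray mode.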

[2] = Cmax in Wistar Hannover rat at 200 umol/kg, po qd measured on day 1; settings: in vivo
[3] = Cmax in Sprague-Dawley rat at 200 umol/kg, po qd administered for 7 days measured on day 7; format: ADME, organism-based; set-up: dose 200 umol/kg, route oral; settings: in vivo; procedure, shortened: as §1
[4] = Cmax in Sprague-Dawley rat at 70 umol/kg, po qd administered for 7 days measured on day 7; format: ADME, organism-based; set-up: dose 70 umol/kg, route oral; settings: in vivo; procedure, shortened: as §1
[5] = Drug metabolism in Sprague-Dawley rat hepatocytes assessed as amide hydrolysis at 1 to 10 uM by LC-MS analysis; format: ADME, cell-based, Hepatocyte
Procedure, shortened: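 Hepatocytes at 1 × 10^6 cells/ml in William's medium incubated at 37°C with gentle shaking under 5% CO2. Substrate was at […]. Metabolites were analysed by LC-MS.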

[6] = AUC (0 to 24 hrs) in Wistar Hannover rat at 70 umol/kg, po qd measured on day 1; settings: plasma
[7] = tested on: Rattus norvegicus; assay: Toxicity in Wistar Hannover rat kidney assessed as increase in plasma creatinine level at >= 500 to 1000 umol/kg, po qd administered for 7 days measured on day 7; format: organism-based; settings: in vivo, 168 h
Procedure, shortened: (§2)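 Wistar Hannover rats, about 8 weeks old, were acclimatized about 2 weeks and randomized by body weight. Dosing was by oral gavage (10 ml/kg) once daily for 7 days, with vehicle controls. At the end of dosing, plasma (lithium heparin) was taken from the orbital plexus under isoflurane/oxygen anaesthesia, and urea and creatinine were measured.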

[8] = AUC (0 to 24 hrs) in Sprague-Dawley rat at 70 umol/kg, po qd administered for 7 days measured on day 7; format: ADME, organism-based; set-up: time < 24 hr, dose 70 umol/kg, route oral; settings: plasma; procedure, shortened: as §1
[9] = AUC (0 to 24 hrs) in Wistar Hannover rat at 200 umol/kg, po qd measured on day 1; settings: plasma
[10] = Cmax in Wistar Hannover rat at 70 umol/kg, po qd measured on day 1; settings: in vivo
[11] = tested on: Rattus norvegicus; assay: Toxicity in Wistar Hannover rat kidney assessed as increase in plasma urea level at >= 500 to 1000 umol/kg, po qd administered for 7 days measured on day 7; format: organism-based; settings: in vivo, 168 h; procedure, shortened: as §2
[12] = tested on: Rattus norvegicus; assay: Toxicity in Wistar Hannover rat kidney assessed as crystals in urine at 76 to 230 umol/kg, po qd administered for 7 days measured on day 7 by hematoxylin/eosin staining-based light microscopic analysis; format: organism-based; settings: in vivo, 168 h
[13] = tested on: Rattus norvegicus; assay: Toxicity in Wistar Hannover rat kidney assessed as pathophysiological changes at 70 to 500 umol/kg, po qd administered for 7 days measured on day 7; settings: in vivo, 168 h
[14] = Cmax in Wistar Hannover rat at 170 umol/kg, po qd measured on day 1; settings: in vivo
[15] = Cmax in Sprague-Dawley rat at 500 umol/kg, po qd administered for 7 days measured on day 7; format: ADME, organism-based; set-up: dose 500 umol/kg, route oral; settings: in vivo; procedure, shortened: as §1
[16] = AUC (0 to 24 hrs) in Sprague-Dawley rat at 170 umol/kg, po qd administered for 7 days measured on day 7; format: ADME, organism-based; set-up: time < 24 hr, dose 170 umol/kg, route oral; settings: plasma; procedure, shortened: as §1
[17] = AUC (0 to 24 hrs) in Wistar Hannover rat at 170 umol/kg, po qd measured on day 1; settings: plasma
[18] = tested on: Rattus norvegicus; assay: Toxicity in Wistar Hannover rat kidney assessed as crystals in urine at 500 umol/kg, po qd administered for 7 days measured on day 7; format: organism-based; settings: in vivo, 168 h
[19] = Cmax in Sprague-Dawley rat at 170 umol/kg, po qd administered for 7 days measured on day 7; format: ADME, organism-based; set-up: dose 170 umol/kg, route oral; settings: in vivo; procedure, shortened: as §1
[20] = molecular target: T1, Prostaglandin E synthase (Homo sapiens, UniProt O14684); assay: Inhibition of human mPGES-1 by whole blood assay
T1 sequence (O14684 whole entry): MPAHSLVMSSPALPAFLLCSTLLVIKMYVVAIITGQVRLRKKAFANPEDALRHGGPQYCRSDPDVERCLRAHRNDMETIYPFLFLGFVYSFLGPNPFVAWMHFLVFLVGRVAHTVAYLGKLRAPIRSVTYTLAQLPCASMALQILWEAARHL

[21] = AUC (0 to 24 hrs) in Sprague-Dawley rat at 500 umol/kg, po qd administered for 7 days measured on day 7; format: ADME, organism-based; set-up: dose 500 umol/kg, time < 24 hr, route oral; settings: plasma; procedure, shortened: as §1
[22] = Cmax in Wistar Hannover rat at 500 umol/kg, po qd measured on day 1; settings: in vivo
[23] = AUC (0 to 24 hrs) in Wistar Hannover rat at 500 umol/kg, po qd measured on day 1; settings: plasma
[24] = tested on: Hepatocyte; assay: Drug level in Sprague-Dawley rat hepatocytes treated with AZ'7847 at 1 to 10 uM by LC-MS analysis; format: ADME, cell-based
Procedure, shortened: (§3)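 Metabolic profiling in rat hepatocytes at 1 × 10^6 cells/ml in William's medium, shaken gently at 37°C under 5% CO2. Substrate was tested at two concentrations (1 and 10). For radio detection, a 14C-labelled substrate was separated on an Atlantis T3 column (1 ml/min) with a 1:20 split to the MS and a flow scintillation monitor.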

[25] = tested on: Hepatocyte; assay: Drug level in Sprague-Dawley rat hepatocytes treated with AZ'7847 at 1 to 10 uM by radio monitoring method; format: ADME, cell-based; procedure, shortened: as §3
[26] = tested on: Rattus norvegicus; assay: Drug level in Wistar Hannover rat treated with [14C]-AZ'7847 at 500 umol/kg, po qd administered for 7 days measured on day 7 by radio monitoring method; format: ADME, organism-based; settings: in vivo, 168 h

## COc1cc(C(=O)NS(=O)(=O)c2ccccc2S(N)(=O)=O)ccc1C#CC1CC1
[1]
  AUC at 24 h: 1070 µM·h
[2]
  Cmax: 90 µM
[3]
  Cmax: 110 µM
[4]
  Cmax: 50 µM
[5]
  Drug metabolism: metabolite_not_detected
[6]
  AUC(0-t) at 24 h: 610 µM·h
[7]
  Activity: Non-toxic
[8]
  AUC at 24 h: 550 µM·h
[9]
  AUC(0-t) at 24 h: 970 µM·h
[10]
  Cmax: 50 µM
[11]
  Activity: Non-toxic
[12]
  Activity: Non-toxic
[13]
  Activity: Non-toxic

## CC(C)C#Cc1ccc(C(=O)NS(=O)(=O)c2ccccc2S(N)(=O)=O)cc1OCCC(F)(F)F
[14]
  Cmax: 170 µM
[15]
  Cmax: 320 µM
[16]
  AUC at 24 h: 1600 µM·h
[17]
  AUC(0-t) at 24 h: 1260 µM·h
[18]
  Activity: Toxic
[5]
  Drug metabolism: metabolite_not_detected
[19]
  Cmax: 190 µM
[7]
  Activity: Non-toxic
[20]
  IC50: > 2000 nM
[21]
  AUC at 24 h: 3010 µM·h
[11]
  Activity: Non-toxic
[22]
  Cmax: 300 µM
[13]
  Activity: Non-toxic
[23]
  AUC(0-t) at 24 h: 3410 µM·h

## O=[14C](O)c1ccc(C#Cc2ccccc2)cc1
[24]
  Drug metabolism: metabolite_detected
[25]
  Drug metabolism: metabolite_detected
[26]
  Drug metabolism: metabolite_detected
